Assay results reported in ChEMBL document CHEMBL3526035, “Role of the intestinal peptide transporter PEPT1 in oseltamivir absorption: in vitro and in vivo studies” (Drug Metab Dispos, 2012).

Columns and labels:
Type in all cases: ADME, cell-based, Cricetulus griseus
[1] = Drug uptake in CHOK1 cells at 100 uM after 10 mins by HPLC coupled with radiodetection analysis in presence of PEPT1 inhibitor cefadroxil; conditions: chinese hamster, cho-k1, 10 min
Method in brief: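 CHO-K1 cells held in KH buffer at pH 6. Incubated 10 min with [14C]oseltamivir at 100 μM, either with 20 mM Trp-Gly, valacyclovir or cefadroxil, or at 4°C (on ice) against 37°C. Quenched with ice-cold PBS-0.2% BSA, washed, lysed in 1% Triton X-100 at 60°C. Lysate counted by scintillation and normalised to BCA protein. Three experiments, each point in triplicate.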

[2] = Drug uptake in CHOK1 cells expressing human PEPT1 at 100 uM after 10 mins by HPLC coupled with radiodetection analysis in presence of PEPT1 inhibitor Trp-Gly; conditions: chinese hamster, cho-k1, 10 min
Method in brief: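 CHO-PEPT1 and parental CHO-K1 cells were washed in KH/MES buffer, then incubated 10 min at 37°C, pH 6, with 100 µM [14C]oseltamivir alone or with 20 mM of the inhibitor. The pH was readjusted after additions. Uptake was quenched with ice-cold PBS-BSA and cells were washed and lysed in 1% Triton X-100. Lysate radioactivity was normalized to BCA protein. Three experiments on separate days, triplicate wells.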

[3] = Drug uptake in CHOK1 cells expressing human PEPT1 at 100 uM at pH 4 to 8 after 10 mins by HPLC coupled with radiodetection analysis; conditions: chinese hamster, cho-k1, pH 4, 10 min
Method in brief: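 pH series from 4 to 8: CHO-PEPT1 and CHO-K1 cells were exposed to 100 µM [14C]oseltamivir (or 2 µM [3H]Gly-Sar) in KH/MES buffer, with pH readjusted after substrate addition, for 10 min at 37°C. Then quench in ice-cold PBS-BSA, Triton X-100 lysis and scintillation counting normalized to protein. Three independent experiments.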

For CCOC(=O)C1=C[C@@H](OC(CC)CC)[C@H](NC(C)=O)[C@@H](N)C1 [OSELTAMIVIR], the Drug uptake [1] was “Not Active”, the Drug uptake [2] was “Not Active” and the Drug uptake [3] was “Active”.
